Laboratory results as given in ChEMBL document CHEMBL1157032, “Synthesis and antimicrobial activity of novel pyrazolo[3,4-d]pyrimidin derivatives” (2010).
Converted amounts (≈) assume the structure as drawn. The source made the active and inactive calls. The calls are words filed in the database; no cut-off is given here.

Tests used:
Type in all cases: functional
Escherichia coli [1] = assay: Antimicrobial activity against Escherichia coli MTCC 1650 after 24 hrs; conditions: MTCC 1650, 24 h
Summary of the method: (§1)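 Agar well diffusion on Mueller Hinton agar seeded with 0.1 mL of a 10⁵ cfu/mL bacterial suspension in 0.85% sterile saline. 6 mm wells received 0.1 mL of each compound dilution in DMSO (1% DMSO; DMSO alone as control). Plates were incubated 24 h at 37 ± 0.5 °C. Read-out was zone of inhibition in mm. MIC was taken as the lowest concentration giving complete growth inhibition.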

Proteus vulgaris [2] = assay: Antimicrobial activity against Proteus vulgaris MTCC 1771 after 24 hrs; conditions: MTCC 1771, 24 h; summary of the method: as §1
Pseudomonas aeruginosa = assay: Antimicrobial activity against Pseudomonas aeruginosa MTCC 2488 after 24 hrs; conditions: MTCC 2488, 24 h; summary of the method: as §1
Klebsiella pneumoniae [3] = assay: Antimicrobial activity against Klebsiella pneumoniae NCIM 2957 after 24 hrs; conditions: NCIM 2957, 24 h; summary of the method: as §1
Staphylococcus aureus [4] = assay: Antimicrobial activity against Staphylococcus aureus MTCC 96 after 24 hrs; conditions: MTCC 96, 24 h; summary of the method: as §1
Bacillus subtilis [5] = assay: Antimicrobial activity against Bacillus subtilis MTCC 1789 after 24 hrs; conditions: MTCC 1789, 24 h; summary of the method: as §1
Serratia marcescens [6] = assay: Antimicrobial activity against Serratia marcescens MTCC 86 after 24 hrs; conditions: MTCC 86, 24 h; summary of the method: as §1
Priestia megaterium [7] = assay: Antimicrobial activity against Bacillus megaterium MTCC 1684 after 24 hrs; conditions: MTCC 1684, 24 h; summary of the method: as §1
Aspergillus niger [8] = assay: Antimicrobial activity against Aspergillus niger MTCC 1781 after 48 hrs; conditions: MTCC 1781, 48 h
Summary of the method: (§2)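 Fungal spore suspensions in sterile distilled water were adjusted to 10⁶ cfu/mL, and 0.1 mL was spread on Sabouraud dextrose agar. 6 mm wells were filled with 0.1 mL of compound dilution in DMSO (1% DMSO; DMSO-only control). Plates were incubated 48 h at 28 ± 0.2 °C, and inhibition zones were measured in mm. MIC was the lowest concentration completely inhibiting growth.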

Aspergillus flavus [9] = assay: Antimicrobial activity against Aspergillus flavus MTCC 2501 after 48 hrs; conditions: MTCC 2501, 48 h; summary of the method: as §2
Penicillium chrysogenum [10] = assay: Antimicrobial activity against Penicillium chrysogenum MTCC 1996 after 48 hrs; conditions: MTCC 1996, 48 h; summary of the method: as §2
Trichoderma viride [11] = assay: Antimicrobial activity against Trichoderma viride MTCC 167 after 48 hrs; conditions: MTCC 167, 48 h; summary of the method: as §2
Candida albicans [12] = assay: Antimicrobial activity against Candida albicans MTCC 227 after 48 hrs; conditions: MTCC 227, 48 h; summary of the method: as §2
Escherichia coli [13] = assay: Antimicrobial activity against Escherichia coli MTCC 1650 at MIC after 24 hrs by agar diffusion method; summary of the method: as §1
Klebsiella pneumoniae [14] = assay: Antimicrobial activity against Klebsiella pneumoniae NCIM 2957 at MIC after 24 hrs by agar diffusion method; summary of the method: as §1
Staphylococcus aureus [15] = assay: Antimicrobial activity against Staphylococcus aureus MTCC 96 at MIC after 24 hrs by agar diffusion method; summary of the method: as §1
Bacillus subtilis [16] = assay: Antimicrobial activity against Bacillus subtilis MTCC 1789 at MIC after 24 hrs by agar diffusion method; summary of the method: as §1
Serratia marcescens [17] = assay: Antimicrobial activity against Serratia marcescens MTCC 86 at MIC after 24 hrs by agar diffusion method; summary of the method: as §1
Priestia megaterium [18] = assay: Antimicrobial activity against Bacillus megaterium MTCC 1684 at MIC after 24 hrs by agar diffusion method; summary of the method: as §1
Aspergillus niger [19] = assay: Antimicrobial activity against Aspergillus niger MTCC 1781 at MIC after 48 hrs by agar diffusion method; summary of the method: as §2
Aspergillus flavus [20] = assay: Antimicrobial activity against Aspergillus flavus MTCC 2501 at MIC after 48 hrs by agar diffusion method; summary of the method: as §2
Penicillium chrysogenum [21] = assay: Antimicrobial activity against Penicillium chrysogenum MTCC 1996 at MIC after 48 hrs by agar diffusion method; summary of the method: as §2
Trichoderma viride [22] = assay: Antimicrobial activity against Trichoderma viride MTCC 167 at MIC after 48 hrs by agar diffusion method; summary of the method: as §2
Candida albicans [23] = assay: Antimicrobial activity against Candida albicans MTCC 227 at MIC after 48 hrs by agar diffusion method; summary of the method: as §2
Proteus vulgaris [24] = assay: Antimicrobial activity against Proteus vulgaris MTCC 1771 at MIC after 24 hrs by agar diffusion method; summary of the method: as §1

SMILES	MIC (Escherichia coli [1]) [µg/mL]	MIC (Proteus vulgaris [2]) [µg/mL]	MIC (Pseudomonas aeruginosa) [µg/mL]	MIC (Klebsiella pneumoniae [3]) [µg/mL]	MIC (Staphylococcus aureus [4]) [µg/mL]	MIC (Bacillus subtilis [5]) [µg/mL]	MIC (Serratia marcescens [6]) [µg/mL]	MIC (Priestia megaterium [7]) [µg/mL]	MIC (Aspergillus niger [8]) [µg/mL]	MIC (Aspergillus flavus [9]) [µg/mL]	MIC (Penicillium chrysogenum [10]) [µg/mL]	MIC (Trichoderma viride [11]) [µg/mL]	MIC (Candida albicans [12]) [µg/mL]	inhibition zone (IZ) (Escherichia coli [13])	inhibition zone (IZ) (Staphylococcus aureus [15])	inhibition zone (IZ) (Bacillus subtilis [16])	inhibition zone (IZ) (Serratia marcescens [17])	inhibition zone (IZ) (Priestia megaterium [18])	inhibition zone (IZ) (Aspergillus niger [19])	inhibition zone (IZ) (Aspergillus flavus [20])	also measured
Nc1n[nH]c2nc3scc(-c4ccc(Cl)cc4)n3c(=O)c12	50 (≈ 157 µM)	50 (≈ 157 µM)	50 (≈ 157 µM)	50 (≈ 157 µM)	50 (≈ 157 µM)	50 (≈ 157 µM)	50 (≈ 157 µM)	50 (≈ 157 µM)	250 (≈ 787 µM)	250 (≈ 787 µM)	250 (≈ 787 µM)	250 (≈ 787 µM)	250 (≈ 787 µM)	inactive	inactive	10 mm	21 mm	inactive	12 mm	23 mm	inhibition zone (IZ) (Klebsiella pneumoniae [14]): 15 mm; inhibition zone (IZ) (Penicillium chrysogenum [21]): 26 mm; inhibition zone (IZ) (Trichoderma viride [22]): 20 mm; inhibition zone (IZ) (Candida albicans [23]): 13 mm
Nc1n[nH]c2nc3scc(-c4ccc([N+](=O)[O-])cc4)n3c(=O)c12	50 (≈ 152 µM)	50 (≈ 152 µM)	50 (≈ 152 µM)	50 (≈ 152 µM)	50 (≈ 152 µM)	50 (≈ 152 µM)	50 (≈ 152 µM)	50 (≈ 152 µM)	250 (≈ 761 µM)	250 (≈ 761 µM)	250 (≈ 761 µM)	250 (≈ 761 µM)	250 (≈ 761 µM)	10 mm	31 mm	inactive	16 mm	inactive	inactive	16 mm	inhibition zone (IZ) (Proteus vulgaris [24]): inactive; inhibition zone (IZ) (Klebsiella pneumoniae [14]): 13 mm; inhibition zone (IZ) (Penicillium chrysogenum [21]): 32 mm; inhibition zone (IZ) (Trichoderma viride [22]): 29 mm; inhibition zone (IZ) (Candida albicans [23]): 21 mm
Nc1n[nH]c2nc3scc(-c4cc(Cl)cc(I)c4O)n3c(=O)c12	50 (≈ 109 µM)	50 (≈ 109 µM)	50 (≈ 109 µM)	50 (≈ 109 µM)	50 (≈ 109 µM)	50 (≈ 109 µM)	50 (≈ 109 µM)	50 (≈ 109 µM)	250 (≈ 544 µM)	250 (≈ 544 µM)	250 (≈ 544 µM)	250 (≈ 544 µM)	250 (≈ 544 µM)	inactive	16 mm	14 mm	inactive	inactive	inactive	inactive	inhibition zone (IZ) (Penicillium chrysogenum [21]): 14 mm; inhibition zone (IZ) (Trichoderma viride [22]): 21 mm; inhibition zone (IZ) (Candida albicans [23]): inactive
Nc1n[nH]c2nc3scc(-c4ccc(Br)cc4)n3c(=O)c12	50 (≈ 138 µM)	50 (≈ 138 µM)	50 (≈ 138 µM)	50 (≈ 138 µM)	50 (≈ 138 µM)	50 (≈ 138 µM)	50 (≈ 138 µM)	50 (≈ 138 µM)	250 (≈ 690 µM)	250 (≈ 690 µM)	250 (≈ 690 µM)	250 (≈ 690 µM)	250 (≈ 690 µM)	14 mm	18 mm	inactive	inactive	inactive	10 mm	10 mm	inhibition zone (IZ) (Proteus vulgaris [24]): inactive; inhibition zone (IZ) (Klebsiella pneumoniae [14]): inactive; inhibition zone (IZ) (Penicillium chrysogenum [21]): 15 mm; inhibition zone (IZ) (Trichoderma viride [22]): 27 mm; inhibition zone (IZ) (Candida albicans [23]): 10 mm
Nc1n[nH]c2nc3scc(-c4ccccc4O)n3c(=O)c12	50 (≈ 167 µM)	50 (≈ 167 µM)	50 (≈ 167 µM)	50 (≈ 167 µM)	50 (≈ 167 µM)	50 (≈ 167 µM)	50 (≈ 167 µM)	50 (≈ 167 µM)	250 (≈ 835 µM)	250 (≈ 835 µM)	250 (≈ 835 µM)	250 (≈ 835 µM)	250 (≈ 835 µM)	inactive	12 mm	inactive	16 mm	inactive	10 mm	inactive	inhibition zone (IZ) (Klebsiella pneumoniae [14]): inactive; inhibition zone (IZ) (Penicillium chrysogenum [21]): inactive; inhibition zone (IZ) (Trichoderma viride [22]): 20 mm; inhibition zone (IZ) (Candida albicans [23]): 18 mm

More lines, main results first:

MIC (Escherichia coli [1]) [µg/mL]	MIC (Proteus vulgaris [2]) [µg/mL]	MIC (Pseudomonas aeruginosa) [µg/mL]	MIC (Klebsiella pneumoniae [3]) [µg/mL]	MIC (Staphylococcus aureus [4]) [µg/mL]	MIC (Bacillus subtilis [5]) [µg/mL]	MIC (Serratia marcescens [6]) [µg/mL]	MIC (Priestia megaterium [7]) [µg/mL]	MIC (Aspergillus niger [8]) [µg/mL]	MIC (Aspergillus flavus [9]) [µg/mL]	MIC (Penicillium chrysogenum [10]) [µg/mL]	MIC (Trichoderma viride [11]) [µg/mL]	MIC (Candida albicans [12]) [µg/mL]	SMILES	inhibition zone (IZ) (Escherichia coli [13])	inhibition zone (IZ) (Staphylococcus aureus [15])	inhibition zone (IZ) (Bacillus subtilis [16])	inhibition zone (IZ) (Serratia marcescens [17])	inhibition zone (IZ) (Priestia megaterium [18])	inhibition zone (IZ) (Aspergillus niger [19])	inhibition zone (IZ) (Aspergillus flavus [20])	also measured
50 (≈ 136 µM)	50 (≈ 136 µM)	50 (≈ 136 µM)	50 (≈ 136 µM)	50 (≈ 136 µM)	50 (≈ 136 µM)	50 (≈ 136 µM)	50 (≈ 136 µM)	250 (≈ 679 µM)	250 (≈ 679 µM)	250 (≈ 679 µM)	250 (≈ 679 µM)	250 (≈ 679 µM)	Nc1n[nH]c2nc3scc(-c4cc(Cl)c(Cl)cc4O)n3c(=O)c12	12 mm	inactive	inactive	inactive	inactive	11 mm	18 mm	inhibition zone (IZ) (Penicillium chrysogenum [21]): 23 mm; inhibition zone (IZ) (Trichoderma viride [22]): 22 mm; inhibition zone (IZ) (Candida albicans [23]): 10 mm
50 (≈ 150 µM)	50 (≈ 150 µM)	50 (≈ 150 µM)	50 (≈ 150 µM)	50 (≈ 150 µM)	50 (≈ 150 µM)	50 (≈ 150 µM)	50 (≈ 150 µM)	250 (≈ 749 µM)	250 (≈ 749 µM)	250 (≈ 749 µM)	250 (≈ 749 µM)	250 (≈ 749 µM)	Nc1n[nH]c2nc3scc(-c4cc(Cl)ccc4O)n3c(=O)c12	inactive	31 mm	10 mm	18 mm	12 mm	16 mm	11 mm	inhibition zone (IZ) (Proteus vulgaris [24]): 9 mm; inhibition zone (IZ) (Klebsiella pneumoniae [14]): 13 mm; inhibition zone (IZ) (Penicillium chrysogenum [21]): 25 mm; inhibition zone (IZ) (Trichoderma viride [22]): 27 mm; inhibition zone (IZ) (Candida albicans [23]): 12 mm
50 (≈ 144 µM)	50 (≈ 144 µM)	50 (≈ 144 µM)	50 (≈ 144 µM)	50 (≈ 144 µM)	50 (≈ 144 µM)	50 (≈ 144 µM)	50 (≈ 144 µM)	250 (≈ 719 µM)	250 (≈ 719 µM)	250 (≈ 719 µM)	250 (≈ 719 µM)	250 (≈ 719 µM)	Cc1cc(-c2csc3nc4[nH]nc(N)c4c(=O)n23)c(O)cc1Cl	12 mm	inactive	inactive	inactive	inactive	9 mm	12 mm	inhibition zone (IZ) (Penicillium chrysogenum [21]): 32 mm; inhibition zone (IZ) (Trichoderma viride [22]): 27 mm; inhibition zone (IZ) (Candida albicans [23]): 17 mm
50 (≈ 121 µM)	50 (≈ 121 µM)	50 (≈ 121 µM)	50 (≈ 121 µM)	50 (≈ 121 µM)	50 (≈ 121 µM)	50 (≈ 121 µM)	50 (≈ 121 µM)	250 (≈ 606 µM)	250 (≈ 606 µM)	250 (≈ 606 µM)	250 (≈ 606 µM)	250 (≈ 606 µM)	Nc1n[nH]c2nc3scc(-c4cc(Cl)cc(Br)c4O)n3c(=O)c12	11 mm	16 mm	inactive	15 mm	inactive	inactive	11 mm	inhibition zone (IZ) (Proteus vulgaris [24]): inactive; inhibition zone (IZ) (Klebsiella pneumoniae [14]): 9 mm; inhibition zone (IZ) (Penicillium chrysogenum [21]): 28 mm; inhibition zone (IZ) (Trichoderma viride [22]): 26 mm; inhibition zone (IZ) (Candida albicans [23]): 16 mm
